Measured values taken from article PMC2782628 (Journal of medicinal chemistry, 2009).

Key:
iNOS = iNOS (Mus musculus, UniProt P29477); test: Blocking study of [18F]9 uptake in LPS-treated mice; format: in vivo, C57BL/6N mice
recombinant human iNOS = recombinant human iNOS (Homo sapiens, UniProt P35228); test: NOS enzyme assay; format: biochemical; details: for activity in the iNOS assay: structure-activity discussion
How it was run: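 Recombinant iNOS in 50 mM Tris pH 7.4 with 1.0 mM NADPH, 3.8 µM each of FMN, FAD and tetrahydro-L-biopterin, 2.0 mM DTT and 2.0 µM L-arginine. Test compound was diluted in methanol or water. [3H]arginine (0.1 µCi) started the reaction, run 30 min at room temperature. Stopped with yttrium-silicate arginine-binding SPA beads in NaOH; beads settled 2 h, then counted. IC50 from inhibition curves, mean ± S.D., N≥3.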

recombinant human eNOS = recombinant human eNOS (Homo sapiens, UniProt P29474); test: NOS enzyme assay; format: biochemical; details: iNOS vs eNOS
How it was run: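 The eNOS buffer also had 20 µg/mL calmodulin and 1 mM CaCl2. [3H]arginine started the reaction, 30 min at room temperature. SPA arginine-binding beads stopped it; counted after 2 h. Mean ± S.D., N≥3.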

[1] = In vivo biodistribution time-course study in control vs. LPS-treated mice; set-up: species or system C57BL/6 mice; details: for Biodistribution Blood / Biodistribution Bone / Biodistribution Brain / Biodistribution Heart / Biodistribution Kidney / Biodistribution Liver / Biodistribution Lung / Biodistribution Muscle: mean ± SD, n = 4
How it was run: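 Mature male C57BL/6N mice (6-8 weeks), either given E. coli O127:B8 LPS in PBS (10 mg/kg i.v.) 6 h before tracer or left untreated. HPLC-purified [18F]-labelled test compound (~50 μCi in 10% ethanol/saline) injected i.v. via tail vein. Sacrificed at 5 min, 30 min, 1 h and 2 h. Blood, tissues and organs weighed and gamma-counted against diluted injectate standards, giving %ID/g (mean ± SD).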

Sequence of recombinant human iNOS (P35228 whole entry): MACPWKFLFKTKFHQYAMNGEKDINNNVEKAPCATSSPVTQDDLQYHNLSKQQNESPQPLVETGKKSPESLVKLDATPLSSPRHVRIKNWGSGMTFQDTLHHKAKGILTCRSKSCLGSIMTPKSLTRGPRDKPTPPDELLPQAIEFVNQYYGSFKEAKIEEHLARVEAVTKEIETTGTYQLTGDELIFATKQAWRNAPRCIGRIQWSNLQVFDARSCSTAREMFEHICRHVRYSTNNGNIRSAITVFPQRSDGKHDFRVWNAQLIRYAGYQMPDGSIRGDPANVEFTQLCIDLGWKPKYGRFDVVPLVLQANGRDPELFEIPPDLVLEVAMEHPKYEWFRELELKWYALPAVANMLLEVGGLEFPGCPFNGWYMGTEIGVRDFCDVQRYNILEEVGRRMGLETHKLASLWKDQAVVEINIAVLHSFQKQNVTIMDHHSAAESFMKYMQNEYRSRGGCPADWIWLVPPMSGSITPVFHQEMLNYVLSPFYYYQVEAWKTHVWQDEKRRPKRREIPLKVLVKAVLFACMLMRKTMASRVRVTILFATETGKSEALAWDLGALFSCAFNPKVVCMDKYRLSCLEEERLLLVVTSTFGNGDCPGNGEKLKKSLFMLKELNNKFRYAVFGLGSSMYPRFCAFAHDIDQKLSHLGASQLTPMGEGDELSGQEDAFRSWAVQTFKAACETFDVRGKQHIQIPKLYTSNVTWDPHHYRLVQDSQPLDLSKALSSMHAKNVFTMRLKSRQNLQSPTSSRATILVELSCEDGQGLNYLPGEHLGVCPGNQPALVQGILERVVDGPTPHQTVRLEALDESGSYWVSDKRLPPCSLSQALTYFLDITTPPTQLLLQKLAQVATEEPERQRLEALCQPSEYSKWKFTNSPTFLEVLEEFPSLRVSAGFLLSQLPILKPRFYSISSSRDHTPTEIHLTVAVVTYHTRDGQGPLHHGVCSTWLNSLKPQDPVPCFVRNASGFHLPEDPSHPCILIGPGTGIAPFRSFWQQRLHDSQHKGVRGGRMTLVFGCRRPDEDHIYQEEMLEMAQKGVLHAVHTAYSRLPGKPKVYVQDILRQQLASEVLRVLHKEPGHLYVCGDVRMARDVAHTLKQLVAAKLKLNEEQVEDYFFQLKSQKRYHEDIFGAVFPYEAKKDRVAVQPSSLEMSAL

Cc1ccnc(N)c1 [Compound 1, 2-amino-4-methylpyridine]
blocking of the increased [18F]9 uptake in the LPS-treated mice (iNOS; blocking agent 10 mg/kg, i.v., data not shown): failed to block

Nc1ccccn1 [Compound 2-AP, 2-aminopyridine, reference compound]
IC50 (recombinant human iNOS): 108 nM

COC(C)Cc1cc(C)cc(N)n1 (centres unmarked) [Compound 13, 6-(2-Methoxypropyl)-4-methylpyridin-2-amine]
activity in the iNOS assay (recombinant human iNOS): inactive

Cc1cc(N)nc(CC(C)OCCF)c1 (centres unmarked) [Compound 15, 6-(2-(2-Fluoroethoxy)propyl)-4-methylpyridin-2-amine]
activity in the iNOS assay (recombinant human iNOS): inactive

Cc1cc(N)nc(CCCF)c1 [Compound 18, 6-(3-Fluoropropyl)-4-methylpyridin-2-amine]
selectivity against eNOS (recombinant human eNOS): approximately 30 fold

COCCC(C)Cc1cc(C)cc(N)n1 (centres unmarked) [Compound 27, 6-(4-methoxy-2-methylbutyl)-4-methylpyridin-2-amine]
activity in the iNOS assay (recombinant human iNOS): inactive

CSCCC(C)Cc1cc(C)cc(N)n1 (centres unmarked) [Compound 33, 4-Methyl-6-(2-methyl-4-(methylthio)butyl)pyridin-2-amine]
activity in the iNOS assay (recombinant human iNOS): inactive

CC(=N)NCc1cccc(CN)c1 [Compound 1400W, N-(3-(aminomethyl)benzyl)acetamidine]
tracer ([18F]9) uptake in the lungs and blood of the LPS-treated mice blocked (iNOS; mouse, in vivo): 32%

Cc1cc(N)nc(CC(C)[18F])c1 (centres unmarked) [[^18F]9, [^18F]6-(2-Fluoropropyl)-4-methylpyridin-2-amine]
Biodistribution Blood ([1]; 5 min, Control mice): 2.37±0.18 %ID/g
Biodistribution Blood ([1]; 5 min, LPS-treated mice): 3.69±0.38 %ID/g
Biodistribution Blood ([1]; 30 min, Control mice): 1.22±0.16 %ID/g
Biodistribution Blood ([1]; 30 min, LPS-treated mice): 2.09±0.35 %ID/g
Biodistribution Blood ([1]; 1 h, Control mice): 0.31±0.04 %ID/g
Biodistribution Blood ([1]; 1 h, LPS-treated mice): 0.86±0.09 %ID/g
Biodistribution Blood ([1]; 2 h, Control mice): 0.27±0.22 %ID/g
Biodistribution Blood ([1]; 2 h, LPS-treated mice): 0.23±0.05 %ID/g
Biodistribution Bone ([1]; 5 min, Control mice): 1.52±0.36 %ID/g
Biodistribution Bone ([1]; 5 min, LPS-treated mice): 1.59±0.15 %ID/g
Biodistribution Bone ([1]; 30 min, Control mice): 2.26±0.55 %ID/g
Biodistribution Bone ([1]; 30 min, LPS-treated mice): 3.70±1.20 %ID/g
Biodistribution Bone ([1]; 1 h, Control mice): 2.57±0.64 %ID/g
Biodistribution Bone ([1]; 1 h, LPS-treated mice): 4.30±0.90 %ID/g
Biodistribution Bone ([1]; 2 h, Control mice): 5.59±4.20 %ID/g
Biodistribution Bone ([1]; 2 h, LPS-treated mice): 3.77±1.41 %ID/g
Biodistribution Brain ([1]; 5 min, Control mice): 1.60±0.17 %ID/g
Biodistribution Brain ([1]; 5 min, LPS-treated mice): 1.81±0.09 %ID/g
Biodistribution Brain ([1]; 30 min, Control mice): 0.28±0.02 %ID/g
Biodistribution Brain ([1]; 30 min, LPS-treated mice): 0.52±0.15 %ID/g
Biodistribution Brain ([1]; 1 h, Control mice): 0.11±0.02 %ID/g
Biodistribution Brain ([1]; 1 h, LPS-treated mice): 0.19±0.03 %ID/g
Biodistribution Brain ([1]; 2 h, Control mice): 0.07±0.03 %ID/g
Biodistribution Brain ([1]; 2 h, LPS-treated mice): 0.07±0.03 %ID/g
Biodistribution Heart ([1]; 5 min, Control mice): 1.50±0.12 %ID/g
Biodistribution Heart ([1]; 5 min, LPS-treated mice): 2.03±0.06 %ID/g
Biodistribution Heart ([1]; 30 min, Control mice): 0.60±0.05 %ID/g
Biodistribution Heart ([1]; 30 min, LPS-treated mice): 1.02±0.16 %ID/g
Biodistribution Heart ([1]; 1 h, Control mice): 0.19±0.02 %ID/g
Biodistribution Heart ([1]; 1 h, LPS-treated mice): 0.41±0.10 %ID/g
Biodistribution Heart ([1]; 2 h, Control mice): 0.08±0.02 %ID/g
Biodistribution Heart ([1]; 2 h, LPS-treated mice): 0.12±0.04 %ID/g
Biodistribution Kidney ([1]; 5 min, Control mice): 20.6±2.4 %ID/g
Biodistribution Kidney ([1]; 5 min, LPS-treated mice): 26.7±4.1 %ID/g
Biodistribution Kidney ([1]; 30 min, Control mice): 7.30±0.66 %ID/g
Biodistribution Kidney ([1]; 30 min, LPS-treated mice): 10.9±2.8 %ID/g
Biodistribution Kidney ([1]; 1 h, Control mice): 2.20±0.25 %ID/g
Biodistribution Kidney ([1]; 1 h, LPS-treated mice): 3.95±0.53 %ID/g
Biodistribution Kidney ([1]; 2 h, Control mice): 0.80±0.27 %ID/g
Biodistribution Kidney ([1]; 2 h, LPS-treated mice): 0.91±0.63 %ID/g
Biodistribution Liver ([1]; 5 min, Control mice): 33.2±3.3 %ID/g
Biodistribution Liver ([1]; 5 min, LPS-treated mice): 24.6±3.1 %ID/g
Biodistribution Liver ([1]; 30 min, Control mice): 10.7±0.3 %ID/g
Biodistribution Liver ([1]; 30 min, LPS-treated mice): 7.06±0.28 %ID/g
Biodistribution Liver ([1]; 1 h, Control mice): 2.59±0.49 %ID/g
Biodistribution Liver ([1]; 1 h, LPS-treated mice): 2.63±0.52 %ID/g
Biodistribution Liver ([1]; 2 h, Control mice): 0.74±0.23 %ID/g
Biodistribution Liver ([1]; 2 h, LPS-treated mice): 0.42±0.15 %ID/g
Biodistribution Lung ([1]; 5 min, Control mice): 3.33±0.28 %ID/g
Biodistribution Lung ([1]; 5 min, LPS-treated mice): 4.32±0.32 %ID/g
Biodistribution Lung ([1]; 30 min, Control mice): 1.14±0.13 %ID/g
Biodistribution Lung ([1]; 30 min, LPS-treated mice): 1.84±0.27 %ID/g
Biodistribution Lung ([1]; 1 h, Control mice): 0.31±0.06 %ID/g
Biodistribution Lung ([1]; 1 h, LPS-treated mice): 0.73±0.17 %ID/g
Biodistribution Lung ([1]; 2 h, Control mice): 0.15±0.03 %ID/g
Biodistribution Lung ([1]; 2 h, LPS-treated mice): 0.18±0.09 %ID/g
Biodistribution Muscle ([1]; 5 min, Control mice): 1.25±0.06 %ID/g
Biodistribution Muscle ([1]; 5 min, LPS-treated mice): 1.64±0.09 %ID/g
Biodistribution Muscle ([1]; 30 min, Control mice): 0.71±0.31 %ID/g
Biodistribution Muscle ([1]; 30 min, LPS-treated mice): 1.06±0.40 %ID/g
Biodistribution Muscle ([1]; 1 h, Control mice): 0.27±0.18 %ID/g
Biodistribution Muscle ([1]; 1 h, LPS-treated mice): 0.78±0.47 %ID/g
Biodistribution Muscle ([1]; 2 h, Control mice): 0.34±0.27 %ID/g
Biodistribution Muscle ([1]; 2 h, LPS-treated mice): 0.23±0.13 %ID/g
increase in injected dose/gram (ID/g) in the lungs, LPS-treated vs control mice ([1]; 5 min): 30%
increase in injected dose/gram (ID/g) in the lungs, LPS-treated vs control mice ([1]; 30 min): 60%
